What follows are compounds tested against T1, UniProt Q8VGJ5. Conditions: stereoisomer not certain.
T1 sequence (whole entry): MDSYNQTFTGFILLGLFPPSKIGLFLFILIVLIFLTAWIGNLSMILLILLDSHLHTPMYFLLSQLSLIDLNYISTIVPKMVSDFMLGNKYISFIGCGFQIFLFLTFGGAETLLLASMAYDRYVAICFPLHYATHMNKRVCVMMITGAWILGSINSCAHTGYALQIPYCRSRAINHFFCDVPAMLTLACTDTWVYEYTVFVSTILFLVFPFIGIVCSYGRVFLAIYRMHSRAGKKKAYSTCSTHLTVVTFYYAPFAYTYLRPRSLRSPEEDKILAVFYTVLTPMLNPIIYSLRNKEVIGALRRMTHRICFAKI
Outline: (§1)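 Values were gathered from published papers (main text and supplementary material), with extra details requested from the original authors when needed, and checked for typos and inconsistencies. Each receptor–molecule pair is called responsive (active) if the original authors judged the measured signal statistically different from baseline, and non-responsive (inactive) otherwise. Assay methods varied by source, often transient mammalian cell-line luciferase assays. Recorded details include cell line, G-protein, co-transfected protein and tags.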

Row | SMILES | odorant receptor agonist call
1 | C=CCc1ccccc1 | inactive
2 | O=c1cc(O)c2ccccc2o1 | inactive
3 | CCC1CCC(=O)O1 (centres undefined) | active
4 | C=CCOC(=O)Cc1ccccc1 | active

Each compound was assayed against T2, UniProt Q8VGL0. Conditions: stereoisomer not certain.
T2 sequence (whole entry): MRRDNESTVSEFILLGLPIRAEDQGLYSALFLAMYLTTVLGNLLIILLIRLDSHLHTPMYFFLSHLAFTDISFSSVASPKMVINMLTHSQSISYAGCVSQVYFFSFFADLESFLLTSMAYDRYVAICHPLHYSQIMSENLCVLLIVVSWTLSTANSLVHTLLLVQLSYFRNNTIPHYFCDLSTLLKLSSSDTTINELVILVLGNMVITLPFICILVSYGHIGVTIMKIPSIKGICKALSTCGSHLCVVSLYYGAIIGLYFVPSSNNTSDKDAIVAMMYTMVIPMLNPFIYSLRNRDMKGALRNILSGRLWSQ
Outline: as §1

Row | SMILES | odorant receptor agonist call
5 | C=CCc1ccccc1 | inactive
6 | O=c1cc(O)c2ccccc2o1 | inactive
7 | COc1ccc(C=O)cc1 | inactive
8 | CCC1CCC(=O)O1 (centres undefined) | inactive
9 | C=CCOC(=O)Cc1ccccc1 | inactive
10 | O=CC=Cc1ccccc1 | inactive
11 | C=C(C)C1CC=C(C=O)CC1 (centres undefined) | inactive
12 | O=Cc1ccc2c(c1)OCO2 | inactive
13 | O=Cc1ccccc1 | inactive
14 | CSSC | inactive
15 | CC(C=O)Cc1ccc2c(c1)OCO2 (centres undefined) | inactive
16 | CCCCC(Br)C(=O)O (centres undefined) | inactive
17 | Oc1ccccc1Br | inactive
18 | Cc1ccc(OC(=O)Cc2ccccc2)cc1 | inactive
19 | CCCCCCC(Br)C(=O)O (centres undefined) | inactive
20 | OCc1ccc2c(c1)OCO2 | inactive

Each compound was assayed against T3, UniProt Q8VGL7. Conditions: stereoisomer not certain.
T3 sequence (whole entry): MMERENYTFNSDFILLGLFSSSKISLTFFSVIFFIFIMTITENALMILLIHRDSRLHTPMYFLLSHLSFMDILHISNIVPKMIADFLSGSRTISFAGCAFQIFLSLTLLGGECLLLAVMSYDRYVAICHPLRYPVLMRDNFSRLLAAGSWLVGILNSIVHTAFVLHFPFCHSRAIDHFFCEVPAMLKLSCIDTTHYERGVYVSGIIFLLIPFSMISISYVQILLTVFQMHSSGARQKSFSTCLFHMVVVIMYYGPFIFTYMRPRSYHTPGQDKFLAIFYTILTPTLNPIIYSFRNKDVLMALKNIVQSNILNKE
Outline: as §1

Row | SMILES | odorant receptor agonist call
21 | C=CCc1ccccc1 | inactive
22 | O=c1cc(O)c2ccccc2o1 | inactive
23 | CCC1CCC(=O)O1 (centres undefined) | inactive
24 | C=CCOC(=O)Cc1ccccc1 | inactive

What follows are compounds tested against T4, UniProt Q8VGM2. Conditions: stereoisomer not certain.
T4 sequence (whole entry): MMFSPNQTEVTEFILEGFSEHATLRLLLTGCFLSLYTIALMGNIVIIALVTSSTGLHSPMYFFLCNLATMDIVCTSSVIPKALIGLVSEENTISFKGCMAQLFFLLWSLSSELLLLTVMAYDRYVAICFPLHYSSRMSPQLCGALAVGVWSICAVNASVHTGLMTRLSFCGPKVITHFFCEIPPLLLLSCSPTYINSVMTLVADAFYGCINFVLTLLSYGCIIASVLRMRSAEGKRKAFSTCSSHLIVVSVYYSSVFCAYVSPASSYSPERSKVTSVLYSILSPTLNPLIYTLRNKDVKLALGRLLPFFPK
Outline: as §1

Row | SMILES | odorant receptor agonist call
25 | C=CCc1ccccc1 | inactive
26 | O=c1cc(O)c2ccccc2o1 | inactive
27 | CCC1CCC(=O)O1 (centres undefined) | inactive
28 | C=CCOC(=O)Cc1ccccc1 | inactive

These compounds were tested against T5, UniProt Q8VGP6. Conditions: stereoisomer not certain.
T5 sequence (whole entry): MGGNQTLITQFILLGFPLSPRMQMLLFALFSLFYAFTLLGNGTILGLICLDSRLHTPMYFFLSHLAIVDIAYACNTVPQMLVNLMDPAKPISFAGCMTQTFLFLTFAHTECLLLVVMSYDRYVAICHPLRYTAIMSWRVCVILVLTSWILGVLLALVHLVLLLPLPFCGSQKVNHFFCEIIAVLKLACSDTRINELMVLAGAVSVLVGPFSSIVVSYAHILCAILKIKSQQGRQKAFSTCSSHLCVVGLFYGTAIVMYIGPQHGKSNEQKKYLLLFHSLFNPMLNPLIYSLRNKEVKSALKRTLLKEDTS
Outline: as §1

Row | SMILES | odorant receptor agonist call
29 | C=CCc1ccccc1 | inactive
30 | O=c1cc(O)c2ccccc2o1 | inactive
31 | CCC1CCC(=O)O1 (centres undefined) | inactive
32 | C=CCOC(=O)Cc1ccccc1 | active

These compounds were tested against T6, UniProt Q8VGQ3. Conditions: stereoisomer not certain.
T6 sequence (whole entry): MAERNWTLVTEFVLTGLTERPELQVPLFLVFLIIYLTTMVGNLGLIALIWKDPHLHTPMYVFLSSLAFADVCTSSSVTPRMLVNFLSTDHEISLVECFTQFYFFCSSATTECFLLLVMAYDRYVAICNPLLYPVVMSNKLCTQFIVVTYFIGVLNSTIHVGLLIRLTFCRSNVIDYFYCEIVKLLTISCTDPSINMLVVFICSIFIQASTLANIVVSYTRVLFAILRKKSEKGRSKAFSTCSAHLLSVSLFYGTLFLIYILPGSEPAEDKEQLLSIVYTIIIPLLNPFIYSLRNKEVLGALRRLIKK
Outline: as §1

Row | SMILES | odorant receptor agonist call
33 | C=CCc1ccccc1 | inactive
34 | O=c1cc(O)c2ccccc2o1 | inactive
35 | CCC1CCC(=O)O1 (centres undefined) | inactive
36 | C=CCOC(=O)Cc1ccccc1 | inactive

These compounds were tested against T7, UniProt Q8VGT4. Conditions: stereoisomer not certain.
T7 sequence (whole entry): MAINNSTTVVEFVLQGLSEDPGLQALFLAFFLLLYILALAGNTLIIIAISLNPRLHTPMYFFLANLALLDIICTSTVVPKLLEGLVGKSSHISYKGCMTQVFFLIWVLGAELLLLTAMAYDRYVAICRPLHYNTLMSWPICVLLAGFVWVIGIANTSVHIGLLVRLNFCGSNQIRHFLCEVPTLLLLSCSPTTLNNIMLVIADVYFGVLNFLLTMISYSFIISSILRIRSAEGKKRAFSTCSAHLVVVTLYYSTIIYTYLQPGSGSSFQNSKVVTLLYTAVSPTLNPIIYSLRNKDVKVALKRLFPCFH
Outline: as §1

Row | SMILES | odorant receptor agonist call
37 | C=CCc1ccccc1 | inactive
38 | O=c1cc(O)c2ccccc2o1 | inactive
39 | CCC1CCC(=O)O1 (centres undefined) | inactive
40 | C=CCOC(=O)Cc1ccccc1 | inactive

These compounds were tested against T8, UniProt Q8VGU3. Conditions: stereoisomer not certain.
T8 sequence (whole entry): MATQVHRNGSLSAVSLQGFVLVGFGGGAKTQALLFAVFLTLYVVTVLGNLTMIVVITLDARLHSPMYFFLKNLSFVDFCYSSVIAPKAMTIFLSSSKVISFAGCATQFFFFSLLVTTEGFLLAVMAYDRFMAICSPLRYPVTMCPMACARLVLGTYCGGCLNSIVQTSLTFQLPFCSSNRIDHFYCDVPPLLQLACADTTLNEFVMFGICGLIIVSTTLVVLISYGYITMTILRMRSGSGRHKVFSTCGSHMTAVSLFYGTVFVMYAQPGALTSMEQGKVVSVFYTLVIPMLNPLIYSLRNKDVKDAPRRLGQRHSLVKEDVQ
Outline: as §1

Row | SMILES | odorant receptor agonist call
41 | O=c1cc(O)c2ccccc2o1 | inactive
42 | COc1ccc(C=O)cc1 | inactive
43 | C=CCOC(=O)Cc1ccccc1 | inactive
44 | O=CC=Cc1ccccc1 | inactive
45 | C=C(C)C1CC=C(C=O)CC1 (centres undefined) | inactive
46 | O=Cc1ccc2c(c1)OCO2 | inactive
47 | O=Cc1ccccc1 | inactive
48 | CSSC | inactive
49 | CC(C=O)Cc1ccc2c(c1)OCO2 (centres undefined) | inactive
50 | CCCCC(Br)C(=O)O (centres undefined) | inactive
51 | Oc1ccccc1Br | inactive
52 | Cc1ccc(OC(=O)Cc2ccccc2)cc1 | inactive
53 | CCCCCCC(Br)C(=O)O (centres undefined) | inactive
54 | OCc1ccc2c(c1)OCO2 | inactive
